# Source: ChEMBL document CHEMBL2151030, “Improving the solubility of a new class of antiinflammatory pharmacodynamic hybrids, that release nitric oxide and inhibit cycloxygenase-2 isoenzyme” (Eur J Med Chem, 2012)
# Assays:
# J774 = assay: Selectivity index, ratio of IC50 for COX1-mediated PGE2 production to IC50 for COX2-mediated PGE2 production in mouse J774 cells; type: cell-based
# Summary of the method: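 Ratio of the COX-1 IC50 to the COX-2 IC50, both from PGE2 RIA in J774 cells. For COX-1, cells were given compound for 15 min, then 15 μM arachidonic acid for 30 min; lower concentrations (0.01–1 μM) were tested when warranted. For COX-2, cells were given LPS 10 µg/mL for 24 h with compound at 0.01–10 μM. IC50 came from a sigmoidal variable-slope fit.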
# Mus musculus [1] = assay: Analgesic activity in Swiss albino mouse assessed as reduction of acetic acid-induced writhing at 71.8 nmol/kg, po after 5 mins; type: functional; parameters: scale not given: the % may be the effect or the level left
# Summary of the method: (§1)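 Male Swiss albino mice (23-25 g), standard diet and water ad libitum, 23 ± 1 °C, 12 h light/dark cycle. Test compound given orally; 0.6% acetic acid (10 mL/kg) injected ip. Stretching movements counted for 10 min, beginning 5 min after administration.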
# [2] = target: T1, Prostaglandin G/H synthase 1 (Mus musculus) (UniProt P22437); assay: Inhibition of COX1-mediated PGE2 production in mouse J774 cells at 10 uM preincubated for 15 mins measured after 30 mins by radioimmunoassay relative to control; type: cell-based
# T1 sequence (whole entry): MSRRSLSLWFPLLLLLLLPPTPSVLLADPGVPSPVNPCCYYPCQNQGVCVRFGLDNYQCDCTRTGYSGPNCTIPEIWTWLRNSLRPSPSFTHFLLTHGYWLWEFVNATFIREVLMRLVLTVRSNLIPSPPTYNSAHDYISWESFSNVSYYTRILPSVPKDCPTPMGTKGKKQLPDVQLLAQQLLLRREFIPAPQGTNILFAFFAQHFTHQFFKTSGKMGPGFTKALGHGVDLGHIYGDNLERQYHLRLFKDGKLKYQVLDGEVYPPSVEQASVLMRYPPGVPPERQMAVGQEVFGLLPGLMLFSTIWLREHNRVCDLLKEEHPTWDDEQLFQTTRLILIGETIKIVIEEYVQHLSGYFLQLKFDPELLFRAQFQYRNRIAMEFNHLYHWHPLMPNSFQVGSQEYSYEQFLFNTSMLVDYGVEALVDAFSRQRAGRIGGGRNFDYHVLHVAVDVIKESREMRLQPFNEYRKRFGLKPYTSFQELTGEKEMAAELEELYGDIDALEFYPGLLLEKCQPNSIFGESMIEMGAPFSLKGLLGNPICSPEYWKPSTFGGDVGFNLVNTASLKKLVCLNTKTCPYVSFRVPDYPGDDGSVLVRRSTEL
# Summary of the method: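 Murine J774 macrophages in DMEM with 10% FBS, glutamine, HEPES, pyruvate and antibiotics, adhered 2 h at 37 °C in 5% CO2. Medium was refreshed, cells were pretreated with compound for 15 min, then given 15 μM arachidonic acid for 30 min at 37 °C. PGE2 in supernatant was measured by RIA as % inhibition versus control, triplicate wells, mean of three experiments.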
# [3] = Solubility of the compound in PBS buffer at pH 7.4 by HPLC analysis; type: physicochemical
# Summary of the method: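 20 mM DMSO stocks diluted 1:100 into 0.01 M PBS pH 7.4 in duplicate wells of a solubility filter plate, shaken 90 min at 300 rpm. Seven-point calibration standards from 1 to 200 μM.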
# [4] = target: T2, Prostaglandin G/H synthase 1 (Mus musculus, UniProt P22437); assay: Inhibition of COX1-mediated PGE2 production in mouse J774 cells preincubated for 15 mins measured after 30 mins by radioimmunoassay; type: cell-based
# T2 sequence (P22437 whole entry): T1 sequence (whole entry)
# Summary of the method: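 Murine J774 macrophages in DMEM/10% FBS, adhered 2 h at 37 °C. […] Supernatant PGE2 measured by RIA. Triplicate wells, mean of three experiments; IC50 by sigmoidal variable-slope fit.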
# [5] = Solubility of the compound in simulated gastric fluid without pepsin at pH 1.5 by HPLC analysis; type: physicochemical
# Summary of the method: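 Compound from 20 mM DMSO stock diluted 1:100 into 0.05 M simulated gastric fluid without pepsin (pH 1.5 with HCl), duplicate wells on a solubility filter plate, shaken 90 min at 300 rpm. Seven-point calibration standards from 1 to 200 μM.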
# Mus musculus [6] = assay: Analgesic activity in Swiss albino mouse assessed as reduction of acetic acid-induced writhing at 35.9 nmol/kg, po after 5 mins; type: functional; parameters: scale not given: the % may be the effect or the level left; summary of the method: as §1
# Aorta = assay: Vasorelaxant activity in Wistar rat endothelium-denuded thoracic aortic ring assessed as inhibition of KCl-induced contractile tone in presence of guanylate cyclase inhibitor ODQ; type: functional, tissue-based
# Summary of the method: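 Male normotensive Wistar rats (250–350 g); thoracic aortic rings, endothelium removed by rubbing, removal confirmed by <10% relaxation to ACh (10 µM) in KCl (30 mM)-contracted rings. ODQ 1 µM incubated after confirmation; rings contracted with KCl 30 mM, then 3-fold increasing compound concentrations (1 nM–10 µM). Isometric tension; pIC50 from half reduction of KCl tone; mean ± SE, 6–10 experiments.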
# [7] = target: T3, Prostaglandin G/H synthase 2 (Mus musculus) (UniProt Q05769); assay: Inhibition of COX2-mediated PGE2 production in LPS-induced mouse J774 cells by radioimmunoassay relative to control; type: cell-based; parameters: concentration or dose not given beside the values; details: concentration not given here
# T3 sequence (whole entry): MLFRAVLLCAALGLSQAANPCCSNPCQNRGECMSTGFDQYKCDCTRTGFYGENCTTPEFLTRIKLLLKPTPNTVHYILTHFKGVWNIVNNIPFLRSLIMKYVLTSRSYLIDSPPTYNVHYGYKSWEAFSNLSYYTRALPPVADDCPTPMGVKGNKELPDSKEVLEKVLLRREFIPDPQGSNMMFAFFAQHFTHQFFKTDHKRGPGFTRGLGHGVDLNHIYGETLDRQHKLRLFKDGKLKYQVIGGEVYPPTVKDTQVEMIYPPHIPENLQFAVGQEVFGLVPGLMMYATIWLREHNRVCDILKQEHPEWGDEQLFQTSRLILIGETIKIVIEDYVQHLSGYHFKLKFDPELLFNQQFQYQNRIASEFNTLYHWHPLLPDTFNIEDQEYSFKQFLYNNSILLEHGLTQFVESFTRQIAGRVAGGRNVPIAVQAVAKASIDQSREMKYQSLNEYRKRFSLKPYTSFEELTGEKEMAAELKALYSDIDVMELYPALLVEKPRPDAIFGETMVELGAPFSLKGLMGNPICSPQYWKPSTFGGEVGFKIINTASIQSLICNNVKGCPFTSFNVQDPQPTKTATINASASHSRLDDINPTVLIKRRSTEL
# Summary of the method: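 J774 cells, cultured as for the COX-1 assay, were stimulated 24 h with E. coli LPS (10 µg/mL) to induce COX-2, with or without compound at 0.01–10 μM. Supernatant PGE2 was measured by RIA as % inhibition versus control, triplicate wells, mean of three experiments. IC50 came from a sigmoidal variable-slope dose-response fit.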
# Rattus norvegicus [8] = assay: Antiinflammatory activity in rat assessed as reduction of carrageenan-induced paw pressure at 40 mg/kg, po after 60 mins post carrageenan-challenge; type: functional; parameters: scale not given: the % may be the effect or the level left
# Summary of the method: (§2)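 Rats (Sprague-Dawley or Wistar, 150-200 g) received intraplantar carrageenan 4 h before testing, then oral compound or CMC vehicle. Paw-pressure threshold read before treatment and at 15, 30, 45 and 60 min after treatment, compared with saline and carrageenan controls.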
# Mus musculus [9] = assay: Analgesic activity in Swiss albino mouse assessed as reduction of acetic acid-induced writhing at 36.8 nmol/kg, po after 5 mins; type: functional; parameters: scale not given: the % may be the effect or the level left; summary of the method: as §1
# Rattus norvegicus [10] = assay: Antiinflammatory activity in rat assessed as reduction of carrageenan-induced paw pressure at 40 mg/kg, po after 30 mins post carrageenan-challenge; type: functional; parameters: scale not given: the % may be the effect or the level left; summary of the method: as §2
# Rattus norvegicus [11] = assay: Antiinflammatory activity in rat assessed as reduction of carrageenan-induced paw pressure at 20 mg/kg, po after 30 mins post carrageenan-challenge; type: functional; parameters: scale not given: the % may be the effect or the level left; summary of the method: as §2
# Rattus norvegicus [12] = assay: Antiinflammatory activity in rat assessed as reduction of carrageenan-induced paw pressure at 40 mg/kg, po after 45 mins post carrageenan-challenge; type: functional; parameters: scale not given: the % may be the effect or the level left; summary of the method: as §2
# Rattus norvegicus [13] = assay: Antiinflammatory activity in rat assessed as reduction of carrageenan-induced oedema in right hind paw at 40 mg/kg, po after 4 hrs post carrageenan-challenge; type: functional; parameters: scale not given: the % may be the effect or the level left
# Summary of the method: (§3)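 Sprague-Dawley or Wistar rats (150-200 g). Carrageenan injected intraplantar; oral treatment with test compound or CMC vehicle. Right hind paw volume measured 4 h after carrageenan and compared with saline- and carrageenan-treated controls.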
# Rattus norvegicus [14] = assay: Antiinflammatory activity in rat assessed as reduction of carrageenan-induced paw pressure at 20 mg/kg, po after 15 mins post carrageenan-challenge; type: functional; parameters: scale not given: the % may be the effect or the level left; summary of the method: as §2
# Rattus norvegicus [15] = assay: Antiinflammatory activity in rat assessed as reduction of carrageenan-induced paw pressure at 20 mg/kg, po after 60 mins post carrageenan-challenge; type: functional; parameters: scale not given: the % may be the effect or the level left; summary of the method: as §2
# Rattus norvegicus [16] = assay: Antiinflammatory activity in rat assessed as reduction of carrageenan-induced oedema in right hind paw at 20 mg/kg, po after 4 hrs post carrageenan-challenge; type: functional; parameters: scale not given: the % may be the effect or the level left; summary of the method: as §3
# Mus musculus [17] = assay: Analgesic activity in Swiss albino mouse assessed as reduction of acetic acid-induced writhing at 18.4 nmol/kg, po after 5 mins; type: functional; parameters: scale not given: the % may be the effect or the level left; summary of the method: as §1
# Mus musculus [18] = assay: Analgesic activity in Swiss albino mouse assessed as reduction of acetic acid-induced writhing at 5.5 nmol/kg, po after 5 mins; type: functional; parameters: scale not given: the % may be the effect or the level left; summary of the method: as §1
# Rattus norvegicus [19] = assay: Antiinflammatory activity in rat assessed as reduction of carrageenan-induced paw pressure at 20 mg/kg, po after 45 mins post carrageenan-challenge; type: functional; parameters: scale not given: the % may be the effect or the level left; summary of the method: as §2
# Mus musculus [20] = assay: Analgesic activity in Swiss albino mouse assessed as reduction of acetic acid-induced writhing at 73.6 nmol/kg, po after 5 mins; type: functional; parameters: scale not given: the % may be the effect or the level left; summary of the method: as §1
# Rattus norvegicus [21] = assay: Antiinflammatory activity in rat assessed as reduction of carrageenan-induced paw pressure at 40 mg/kg, po after 15 mins post carrageenan-challenge; type: functional; parameters: scale not given: the % may be the effect or the level left; summary of the method: as §2
# [22] = target: T4, Prostaglandin G/H synthase 2 (Mus musculus, UniProt Q05769); assay: Inhibition of COX2-mediated PGE2 production in LPS-induced mouse J774 cells by radioimmunoassay; type: cell-based
# T4 sequence (Q05769 whole entry): T3 sequence (whole entry)
# Summary of the method: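 J774 murine macrophages stimulated 24 h with E. coli LPS (10 µg/mL) to induce COX-2, with or without compound (0.01–10 μM). Supernatant PGE2 measured by RIA; percent inhibition against controls. Triplicate wells, mean of three experiments; IC50 from sigmoidal variable-slope fit.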
inhibition [2] [%],solubility [3] [µM],IC50 [4] [nM],solubility [5] [µM],IC50 (Aorta) [nM],inhibition [7] [%],IC50 [22] [nM],Compound,Ratio IC50 (J774),other results
0,80,> 10000,> 200,2190,95,–,Cc1c(C(N)C(=O)OCCCO[N+](=O)[O-])cc(-c2ccc(S(C)(=O)=O)cc2)n1-c1ccc(F)cc1 (stereo not given),> 12.2,Activity (Rattus norvegicus [8]): 16%; Activity (Mus musculus [9]): 46.1%; Activity (Rattus norvegicus [10]): 70%; Activity (Rattus norvegicus [11]): 44%; Activity (Rattus norvegicus [12]): 53%; Activity (Rattus norvegicus [13]): 45%; Activity (Rattus norvegicus [14]): 25%; Activity (Rattus norvegicus [15]): 15%; Activity (Rattus norvegicus [16]): 15%; Activity (Mus musculus [17]): 36.2%; Activity (Mus musculus [18]): 19%; Activity (Rattus norvegicus [19]): 27%; Activity (Mus musculus [20]): 59.6%; Activity (Rattus norvegicus [21]): 40%
15,–,> 10000,–,–,59,1410,Cc1c(C(N)C(=O)OCCCCO[N+](=O)[O-])cc(-c2ccc(S(C)(=O)=O)cc2)n1-c1cccc(F)c1 (stereo not given),> 7.09,–
10,–,> 10000,–,–,100,220,Cc1c(C(N)C(=O)OCCCCO)cc(-c2ccc(S(C)(=O)=O)cc2)n1-c1ccc(F)cc1 (stereo not given),> 45.5,–

# The next lines start with the compound.
Compound,inhibition [2] [%],solubility [3] [µM],IC50 [4] [nM],solubility [5] [µM],IC50 (Aorta) [nM],inhibition [7] [%],IC50 [22] [nM],Ratio IC50 (J774),other results
Cc1c(C(N)C(=O)OCCCCO[N+](=O)[O-])cc(-c2ccc(S(C)(=O)=O)cc2)n1-c1ccc(F)cc1 (stereo not given),1,70.8,> 10000,> 200,1550,82,–,> 10,Activity (Mus musculus [1]): 40.7%; Activity (Mus musculus [6]): 26.9%
Cc1c(C(N)C(=O)OCCCO)cc(-c2ccc(S(C)(=O)=O)cc2)n1-c1cccc(F)c1 (stereo not given),30,–,> 10000,–,–,79,1190,> 8.4,–
